The source made the active and inactive calls.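 The calls were made as follows, unless noted: active = compounds giving at least 50% inhibition in the cell-based MKP-3 phosphatase rescue imaging test; inactive = the rest.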

Test [1] can be described thus: inhibitors of TNFa-induced NFkB p65 translocation, primary screen, imaging, HUVEC, MLSMR starter and 10KST1 sets (AID 438;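 active = inhibition above 20% together with a positive visual image hit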;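 also: compound added about 3h40 before a 20 min TNFalpha stimulation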;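 as to inhibition: signal is the nuclear over cytoplasmic p65 intensity ratio per well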). Particulars: HUVEC TNFa-induced p65 nuclear translocation; cell count: measured here: nuclei count (cytotoxicity indicator), at 2.08 µM; inhibition: at 2 µM, stronger effect = higher value, 0% TNFa-plus-vehicle, 100% no-TNFa wells.
The nature of test [2]: endothelial E-selectin expression blockers – imaging, HUVEC, immunofluorescence, MLSMR starter and 10KST1 sets, primary screen (AID 487;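 active = visually confirmed hit in the image check and inhibition above 20%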;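 as to inhibition: signal is fraction of cell area covered by stained E-selectin grains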;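 as to nuclei count: 100% = median nuclei count of all wells on the same plate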). As to conditions: HUVEC TNFalpha-induced E-selectin immunofluorescence imaging, at 2 µM; inhibition: stronger effect = higher value; nuclei count: measured here: cell number, toxicity.
The nature of test [3]: Primary imaging screen for DUSP6 inhibitors that restore phospho-Erk in transfected HeLa cells, chemical complementation (AID 609).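 As to inhibition: phospho-Erk level distribution per well compared with pooled transfected vehicle control wells.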 As to conditions: HeLa MKP-3 transfected, phospho-Erk imaging KS statistic, at 10 µM, cells stimulated with TPA for 15 min.
In test [4] the target is Dual specificity protein phosphatase 6 (Homo sapiens) (UniProt Q16828). Described as above. Particulars: HeLa MKP-3 transfected, phospho-Erk imaging KS statistic; at 10 µM; stronger effect = higher value; cells stimulated with TPA for 15 min.
Sequence of Dual specificity protein phosphatase 6 (Homo sapiens) (Q16828 whole entry, looked up): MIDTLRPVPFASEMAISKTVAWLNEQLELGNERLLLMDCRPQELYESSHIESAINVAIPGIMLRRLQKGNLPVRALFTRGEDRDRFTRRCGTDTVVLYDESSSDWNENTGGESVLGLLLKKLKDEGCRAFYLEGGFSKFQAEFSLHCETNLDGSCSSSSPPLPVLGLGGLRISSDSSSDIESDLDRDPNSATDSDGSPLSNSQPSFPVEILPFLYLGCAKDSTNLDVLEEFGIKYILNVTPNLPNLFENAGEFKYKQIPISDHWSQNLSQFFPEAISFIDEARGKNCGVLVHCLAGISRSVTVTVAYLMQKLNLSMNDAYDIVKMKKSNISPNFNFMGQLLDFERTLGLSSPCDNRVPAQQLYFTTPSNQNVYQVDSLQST
Test [5] deals with Voltage-gated potassium channel subunit beta-2 (Rattus norvegicus) (UniProt P62483). Description: inhibitors of rat Kvbeta2 reductase activity – biochemical, NADPH fluorescence, primary screen (AID 622;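 active = fluorescence slope higher than the sample average by over 3 SD, cut at about -0.22 in these data, passing the limit was not always enough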;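 also: slope of raw intensity against log time taken from 70 to 1610 s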). As to conditions: recombinant KvBeta, 4-cyanobenzaldehyde reduction, at 10 µM, stronger effect = higher value.
Sequence of Voltage-gated potassium channel subunit beta-2 (Rattus norvegicus) (P62483 whole entry, looked up): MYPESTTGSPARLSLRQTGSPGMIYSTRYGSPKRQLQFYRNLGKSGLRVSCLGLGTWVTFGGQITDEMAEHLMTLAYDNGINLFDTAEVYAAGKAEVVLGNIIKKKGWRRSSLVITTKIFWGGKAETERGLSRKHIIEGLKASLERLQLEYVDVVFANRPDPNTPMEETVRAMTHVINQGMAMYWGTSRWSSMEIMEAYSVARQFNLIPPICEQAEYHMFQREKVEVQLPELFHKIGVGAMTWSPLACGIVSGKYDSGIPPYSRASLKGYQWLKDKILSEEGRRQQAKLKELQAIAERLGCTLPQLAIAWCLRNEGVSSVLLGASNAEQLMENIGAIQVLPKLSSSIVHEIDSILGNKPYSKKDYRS
Test [6] has the same target. Briefly: enhancers of rat Kvbeta2 NADPH turnover – biochemical, NADPH fluorescence, primary screen (AID 623;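 active = NADPH fluorescence slope more negative than the mean of all samples by about 3 SD, 99.7% confidence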;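 also: fluorescence intensity change per second fitted from 20 to 320 s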). As to conditions: Recombinant KvBeta, NADPH fluorescence decrease slope, 10 min; at 10 µM; stronger effect = lower value.
Test [7] addresses Alpha-2C adrenergic receptor (Homo sapiens) (UniProt P18825). Description: compounds altering alpha2C-coupled GIRK flux – cell-based, HEK293 alpha2C/GIRK1/2, thallium flux, primary screen (AID 624;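 active = fluorescence slope after compound addition differing from the mean of all screened samples at 99.7% confidence, in either direction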;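 also: slope of fluorescence ratio to pre-addition baseline per second over 15 to 24 s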). As to conditions: thallium flux BTC fluorescence, at 10 µM, actives lie on both sides.
A short description of test [8]: inhibitors of larval lipid processing in zebrafish, primary screen, whole organism, PED6 fluorescence, gall bladder and intestine (AID 686;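 active = a full or partial loss of lipid-probe fluorescence in the fish gall bladder, intestine or both, judged by eye; inactive = no fluorescence loss, or compound toxic to the fish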;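 also: larvae 5 to 7 days old with five fish per well; signal comes from phospholipase A2 cleavage of quenched PED6 carried via bile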). As to conditions: Zebrafish larvae PED6 lipid processing, fluorescence scoring; screened at 20 µM (by protocol). In a few lines: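 system = live zebrafish larvae aged 5-7 days, whole organism | probe or stimulus = ingested quenched lipid PED6 at 100 nM | doses = 20 µM single dose | timing = overnight exposure | detection = fluorescence microscopy with visual scoring of gall bladder and intestine | read-out = visual per-well fluorescence inhibition score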

Test [9] is described as follows: loss of swimming-algae plug formation – whole organism, Chlamydomonas reinhardtii, WT vs cilia-less mutant, absorbance, 96-well, primary screen (AID 463189;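 active = inhibition at or above 50% relative to wild type and mutant plate controls; inactive = inhibition below 50%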;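 also: 0% = wild type cc124 cells in DMSO and 100% = ciliumless bld1 mutant cells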). Particulars: Chlamydomonas reinhardtii gravitaxis, OD600 absorbance, 2 days; at 10 µM; stronger effect = higher value.
The mark [10] stands for this setting: measured here: cell density z-score.
Where [11] appears, read: measured here: nuclear c-Myc green intensity z-score.
Where [12] appears, read: measured here: nuclear pErk red intensity z-score, stronger effect = higher value.

Sequence of Alpha-2C adrenergic receptor (Homo sapiens) (P18825 whole entry, looked up): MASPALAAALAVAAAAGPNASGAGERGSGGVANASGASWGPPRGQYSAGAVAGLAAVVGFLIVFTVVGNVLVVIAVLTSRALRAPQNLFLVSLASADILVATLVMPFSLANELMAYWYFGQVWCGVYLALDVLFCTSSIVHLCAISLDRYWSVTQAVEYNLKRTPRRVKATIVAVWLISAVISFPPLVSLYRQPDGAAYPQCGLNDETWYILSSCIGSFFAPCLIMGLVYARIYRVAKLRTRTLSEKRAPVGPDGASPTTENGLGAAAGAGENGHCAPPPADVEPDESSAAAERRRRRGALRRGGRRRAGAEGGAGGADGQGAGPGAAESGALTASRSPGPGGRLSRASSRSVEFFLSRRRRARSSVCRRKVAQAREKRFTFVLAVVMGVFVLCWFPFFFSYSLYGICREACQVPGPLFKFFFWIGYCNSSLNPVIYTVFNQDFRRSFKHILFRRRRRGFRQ

Turning to `O=C(NC1(C(F)(F)F)C(=O)Nc2c1c(=O)[nH]c(=O)n2-c1ccccc1)c1cccnc1` (stereo unspecified), in test [1], the cell count is 471. Further, the inhibition is 1.9% (inactive) in test [1], -47.1% (inactive) in test [2], 3.5% (inactive) in [4] and 32% (inactive) in test [9]. For the same compound, the nuclei count in test [2] stood at 106%. Further, the values for the z-score in [3] (setting [10]), in test [3] (setting [11]) and in test [3] (setting [12]) were -0.151, -1.59 and 0.837, respectively. Besides, the fluorescence slope in test [5] was -0.52 (inactive). The NADPH fluorescence slope in test [6] was -2.5e-05 (inactive). In addition, the slope in test [7] was 0.00618 (inactive). The outcome in [8] was inactive.
As for `CCOC(=O)c1cnc(SC2CC(=O)N(c3cccc(OC)c3)C2=O)nc1N` (stereo unspecified), the cell count in [1] was 591. For the same compound, the inhibition in test [1] was -4.7% (inactive); in test [2] it was -23.7% (inactive); in [4], -8.76% (inactive); in test [9], -8.83% (inactive). The compound also showed a nuclei count in test [2] of 155%. In addition, the z-score in test [3] (setting [10]) is 0.0661; in test [3] (setting [11]) it was -0.104; in test [3] (setting [12]), -0.161. In addition, the fluorescence slope in test [5] is -0.317 (inactive). Besides, the NADPH fluorescence slope in [6] was -9.7e-06 (inactive). Also, the slope in test [7] is 0.00504 (inactive). In addition, the compound was classed as inactive in test [8].
As to `CC(C)Cc1nc(NCCN2CCOCC2)c(C#N)c2c1COC(C)(C)C2`, in test [1], the cell count worked out at 572. Besides, the inhibition in test [1] was 2.6% (inactive); in [2] it was -114% (inactive); in [4], -6.86% (inactive); in [9], 4.53% (inactive). This compound returned a nuclei count in test [2] of 192%. The z-score in [3] (setting [10]) was -1.39; in [3] (setting [11]) it was 1.03; in test [3] (setting [12]) it was 0.72. Also, the fluorescence slope in [5] is -0.302 (inactive). For the same compound, the NADPH fluorescence slope in test [6] is 2.3e-05 (inactive). Further, the slope in test [7] is 0.00502 (inactive). Also, in test [8], the outcome was inactive.
`c1cncc(-c2nnc3sc(C4CCCCC4)nn23)c1`: the cell count in test [1] amounted to 507. Besides, the inhibition in test [1] was -5.5% (inactive); in test [2], -138% (inactive); in test [4], 8.31% (inactive); in [9], 91.8% (active). For the same compound, the nuclei count in test [2] worked out at 106%. In addition, the z-score is 0.167 in test [3] (setting [10]), -0.011 in [3] (setting [11]) and 0.328 in test [3] (setting [12]). In test [5], the fluorescence slope is -0.442 (inactive). Further, in test [6], the NADPH fluorescence slope was 1.1e-05 (inactive). Also, the slope in test [7] is 0.00837 (inactive). Further, the call in test [8] was inactive.
On to `O=C(O)CC(NCc1ccco1)C(=O)OCCc1ccccc1` (stereo unspecified), for which the cell count in test [1] was determined as 534. Besides, the inhibition in test [1] was -1.9% (inactive); in test [2] it was 6.5% (inactive); in test [4], -1.75% (inactive); in [9], 32.9% (inactive). This compound also registered a nuclei count in [2] of 116%. Further, the z-score was -0.641 in test [3] (setting [10]), 0.383 in test [3] (setting [11]) and -0.409 in test [3] (setting [12]). Also, the fluorescence slope in [5] is -0.398 (inactive). Besides, the NADPH fluorescence slope in test [6] is 5.7e-06 (inactive). Moreover, the slope in [7] was 0.00596 (inactive). The call in test [8] was inactive.
Consider `COc1cc(OC)cc(C(=O)N2CCC(N3CCN(c4ccccc4)CC3)CC2)c1`, for which the cell count in test [1] was 382. Further, the inhibition in [1] is -13.9% (inactive); in test [2] it was -114% (inactive); in test [4], 12.7% (inactive); in test [9], -4.18% (inactive). In addition, the nuclei count in [2] is 122%. Besides, the values for the z-score in [3] (setting [10]), in test [3] (setting [11]) and in [3] (setting [12]) were 1.61, -0.715 and -0.404, respectively. Further, the fluorescence slope in [5] is -0.342 (inactive). Also, the NADPH fluorescence slope in test [6] was 5.8e-05 (inactive). Besides, the slope in test [7] was 0.00556 (inactive). Moreover, in [8], the compound was called inactive.
For `Cc1ccc(C(C)C)c(OCCNc2nc3c(c(=O)n(C)c(=O)n3C)n2C)c1`, the cell count in test [1] amounted to 605. Moreover, the inhibition is -26.5% (inactive) in test [1], -61.7% (inactive) in test [2], -4.27% (inactive) in test [4] and -2.79% (inactive) in [9]. This compound also returned a nuclei count in [2] of 165%. Besides, the z-score in [3] (setting [10]) was -0.12; in test [3] (setting [11]) it was -0.388; in test [3] (setting [12]) it was 2.45. For the same compound, in test [5], the fluorescence slope is -0.422 (inactive). Besides, the NADPH fluorescence slope in test [6] is -5.2e-05 (inactive). Moreover, the slope in test [7] was 0.0063 (inactive). In addition, in test [8], the call was inactive.

A word on the inhibition: it is the relative decrease from the control value, in per cent.

The record behind these values is PubChem BioAssay.
